Assay: Toxicity liver stage against HepG2, at 10uM
Format: cell-based
Design: test concentration 10 uM, cell line HepG2-A16-CD81EGFP
Conditions: human, HepG2-A16-CD81EGFP cells; read-out: INHIBITION
Outline: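 Uninfected HepG2-A16-CD81EGFP cells, 3 × 10^3 per well, 1536-well, plated on prespotted compound at 10 μM final, parasite-free screening media added to match infected plates; puromycin 10 μM positive, DMSO 0.5% negative; run in parallel with 48 h PbLuc assay at 37 °C, 5% CO2; viability by CellTiter-Glo luminescence, normalized to controls.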

Structure (SMILES) | cytotoxicity at 10 µM
Cc1ccc(N2C(=O)N[C@@H]3CCN(C(=O)C4CC4)[C@@H]3C2=O)cc1 | 3.85%
Cc1occc(=O)c1OCc1noc(C(=O)NCC2CC2)n1 | -2.51%
CCS(=O)(=O)N1CCN(CC(F)(F)F)CC1 | -1.99%
COC1(CNC(=O)NCCOc2ccccc2)CCSC1 (stereo unspecified) | -0.572%
CCN1C(=O)CC[C@@H]2[C@H]1CCN2S(=O)(=O)c1cccs1 | 0.169%
CCOCC(=O)N1CCCC2(CCN(c3ccccc3)C2=O)C1 (stereo unspecified) | 2.02%
CCCNC(=O)c1cc(-c2ccn(C(C)C)n2)n2ccccc12 | 1.92%
CN(C)CC(=O)N1Cc2cc(N(C)C)ccc2C1c1cnco1 (stereo unspecified) | -0.757%
CNC(=O)[C@@H]1COC[C@H]2CN(C(=O)c3cccc(OC)c3)C[C@H]21 | 12.2%
CN1C(=O)CCC12CCCN(C(=O)c1ccoc1)C2 (stereo unspecified) | 2.65%
Cc1noc(C2(NC(=O)c3cccnc3O)CCCCC2)n1 | -9.83%
O=C(Cn1cc(-c2ccccc2)ncc1=O)Nc1nc(C2CC2)n[nH]1 | 6.2%
COCC1CN(C(=O)c2cccn2C)Cc2ncnn2C1 (stereo unspecified) | -8.97%
CCN(Cc1nonc1C)C(=O)c1cnccn1 | -4.04%
CCCn1nnc(NCc2ccc(-c3ccc(Br)cc3)o2)n1 | -4.11%
O=C1CNc2ncnc(Nc3cnn(Cc4ccccc4F)c3)c2N1 | 2.27%
Cc1nc(NCc2cccnc2)cc(C2COCCN2)n1 (stereo unspecified) | 3.78%
Cc1cc(C(F)(F)F)nc(C2COCCN2S(C)(=O)=O)n1 (stereo unspecified) | -2.6%
Cn1ncc2ccc(C3CCCN(Cc4ccsc4)C3)nc21 (stereo unspecified) | 8.61%
c1cnc2[nH]c(C3CCCC3)c(CN3CCOCC3)c2c1 | -1.06%
CC(C)C(=O)N1CCCC(c2cncc(Oc3cccnc3)n2)C1 (stereo unspecified) | -2.83%
CNC(=O)c1cccc(C2CNCCN2C(=O)c2ccn(C)n2)c1 (stereo unspecified) | -4.22%
Cc1ccc(C(=O)N2CCCC(c3[nH]ncc3S(C)(=O)=O)C2)s1 (stereo unspecified) | -10.6%

Structure (SMILES) | cytotoxicity at 10 µM
Cc1ccsc1C(=O)N1CCC(O)(CN2CCc3ccccc3C2)C1 (stereo unspecified) | 0.803%
Cc1ccc(Oc2nccnc2C2CCN(C(=O)C(C)(C)N)CC2)cc1 | -7.86%
CNc1cncc(C2CCCN2Cc2ccnc(N3CCCC3)n2)n1 (stereo unspecified) | -12.1%
Cc1nc(CCC(=O)NC2CCC2)cc(C2CCNCC2)n1 | -5.15%
COc1ccc(-c2nc(CCNCc3ccncc3)co2)cc1 | -6.11%
N#Cc1cccc(S(=O)(=O)NC(=O)C2CC(c3ccccc3)=NO2)c1 (stereo unspecified) | 1.85%
CC1CN(CC(=O)NCCc2ccccc2)CCN1c1nccs1 (stereo unspecified) | -2.79%
Cc1ccc(S(=O)(=O)NCCc2nnc[nH]2)c2cccnc12 | -5.93%
CCOc1ccc(CNC2CCCN(c3cccnn3)C2)cc1OC (stereo unspecified) | -3.92%
Cc1nc(CCCNC(=O)c2c(F)cc(F)cc2F)n[nH]1 | -4.31%
CC(NC(=O)N1CCCC1)c1ccc(S(N)(=O)=O)cc1 (stereo unspecified) | -8.2%
CN(C)C(=O)COc1ccccc1CNC1CCc2ncnn2C1 (stereo unspecified) | 5.38%
COCC(=O)NS(=O)(=O)c1ccc(F)c(F)c1 | -6.49%
CS(=O)(=O)CCC(=O)NC(c1ccc(F)cc1)C(F)(F)F (stereo unspecified) | -4.44%
O=C(NC1CC1)C1CCN(Cn2nc(-c3ccccc3)oc2=O)CC1 | 15%
NC(=O)c1cc(NC(=O)N2CCOCC2)ccc1F | -48.8%
CCOC(C)c1noc(CN2CCN(Cc3ccno3)CC2)n1 (stereo unspecified) | 7.24%
Cc1nc(C)c(C(C)NC(=O)NCCNc2cccc(F)c2C#N)s1 (stereo unspecified) | -1.37%
Cc1ccccc1OCCN(C)Cc1noc(CC(C)C)n1 | -6.99%
CN(C)Cc1ccc(N2CCN(CCOCC(F)(F)F)CC2)nc1 | 1.25%
CCN(C(C)=O)C(c1ccc(Cl)cc1)c1ccccn1 (stereo unspecified) | -4.29%
CN(Cc1ccncc1)c1cncc(Br)c1 | 2.71%
Cc1cc(C(=O)NCC(=O)N2CCOCC2)nn1C(C)(C)C | -3.44%

Structure (SMILES) | cytotoxicity at 10 µM
CC(Sc1nnc(C2CC2)n1CC(N)=O)c1ccc(Cl)cc1 (stereo unspecified) | 7.72%
CCC(=O)NCC(=O)NCc1cc(Br)ccc1OC(F)F | 17.5%
O=C(CCn1cncn1)NC1(c2cccc(Br)c2)CCC1 | -20.2%
O=C(CCc1cscn1)NS(=O)(=O)c1ccc2c(c1)CCC2 | -24.5%
Cc1nn(C)c(C)c1C1COCCN1C(=O)Cc1cccc(F)c1 (stereo unspecified) | -11%
Cc1nc(C)n(CC2CCCN2CCCc2ccccc2)n1 (stereo unspecified) | -14.1%
COCC1CN(C(=O)Cc2ccc(F)cc2)Cc2ccnn2C1 (stereo unspecified) | -73.9%
Cn1cccc1C(=O)N1CCC2(CC1)CN(c1ccccc1)C(=O)CO2 | -79.1%
CN(C)[C@@H]1CCN(C(=O)c2ccccn2)[C@H]1Cc1ccncc1 | -63.6%
COc1cccc(C(=O)N2CCOC3(CCCN(C(C)=O)C3)C2)c1 (stereo unspecified) | -68.6%
O=C(c1cnccn1)N1CCc2ncnc(C3CCOC3)c2CC1 (stereo unspecified) | -81.9%
O=C(NCC1CC1)c1c2c(N3CCCC3)ncnc2n2ccccc12 | -61.1%
CCOCC1CC2(CCN(C(=O)c3ncccn3)CC2)CO1 (stereo unspecified) | 4.93%
CC(=O)N1CCC(n2nccc2-c2cnc(NCCO)nc2)CC1 | -1%
O=C(NCc1nncn1C1CCCCC1)C1CNCCO1 (stereo unspecified) | -2.08%
c1cncc(CNc2ncnc3c2CCN(Cc2ccsc2)CC3)c1 | 7.91%
Cc1cc(C(=O)N2C[C@H](CO)C[C@H](CN3CCOCC3)C2)nc(C)n1 | 9.91%
CNc1nc(N2C[C@H](NC(=O)CCOC)[C@@H](C3CC3)C2)nc2c1CCC2 | 9.62%
Cc1nnc(SCCCNC(=O)c2ccc3c(c2)OCO3)s1 | 8.8%
CCCN(Cc1ccccc1C)C(CC)CO (stereo unspecified) | -6.08%
Nc1nc(N2CCCC(COc3ccc(F)cc3)C2)c2nc[nH]c2n1 (stereo unspecified) | 2.11%
CCN(CC)CCn1ccnc1-c1cccc(C#N)c1 | -5%
CC(=O)N1CCC(N2CCN(Cc3ccc(C)o3)C(CCO)C2)CC1 (stereo unspecified) | -3.57%

Structure (SMILES) | cytotoxicity at 10 µM
Cc1ccc(-n2ncc3c2CCCC3N)cc1C (stereo unspecified) | -1.97%
Cc1noc(-c2ccc(N[C@H]3CCCCNC3=O)nc2)n1 | 0.913%
Cn1ncc2c(NC3CCC3)nc(-c3ccncc3)nc21 | 16.7%
Cc1ccc(F)c(OC2(C(=O)O)CCN(C(=O)N3CCCC3)CC2)c1 | -3.94%
Cc1nc[nH]c1CN(C)CC1CCCN(CCc2ccc(Cl)cc2)C1 (stereo unspecified) | -15.5%
Cn1c(Cn2cccn2)nnc1C1CCN(Cc2cccnc2N)CC1 | -9.12%
CCCc1noc(CN(C)C(=O)C2COc3ccccc3C2)n1 (stereo unspecified) | -7.01%
O=C(c1cccs1)N1CCC(Cn2nc(-c3ccco3)ccc2=O)CC1 | -2.21%
NC(=O)C1CCN(C(=O)CCCc2nnc(-c3ccccc3)o2)CC1 | -13.2%
O=C(CCCc1nc(-c2ccccc2)no1)N1CCN(CCO)CC1 | -3.54%
Cc1ncsc1C(=O)NC1CCN(CCCC#N)CC1 | -14.7%
Cc1nc(C)n(CC2CCCN2Cc2nc3ccccc3s2)n1 (stereo unspecified) | -6.25%
CCn1ncc2c1CCCC2NCc1cccc2c1OCO2 (stereo unspecified) | -6.43%
Cc1ccc(C(=O)NC2CCN(Cc3cccc4c3OCCO4)CC2)s1 | -4.8%
COCc1ccc(CNCc2c(C)nn(C)c2N(C)C)cc1 | -16%
CC(NC(=O)CCOc1cccc(F)c1)c1nnc2n1CCC2 (stereo unspecified) | -14.1%
Cc1n[nH]c(C2CN(Cc3nnc(C4CC4)n3C)CCO2)n1 (stereo unspecified) | -16%
Cc1nn(C)c(C)c1C1CCCN1C(=O)CCNc1ncccn1 (stereo unspecified) | -7.37%
COc1ccc(C(N)c2cccc(S(C)(=O)=O)c2)cc1 (stereo unspecified) | 4.69%
Cc1nc(CNC(C)c2ccc(OCC(=O)NC3CC3)cc2)cs1 (stereo unspecified) | -2.82%
Cc1nn(C)c(C)c1CNCc1ccnc(N2CCOCC2)c1 | 0.626%
Cc1nc2sccn2c1CN(CCCN(C)C)Cc1ccco1 | -0.215%
Cc1cnc(N2CC[C@@H](N3CCOCC3)[C@@H]2Cc2ccncc2)nc1 | 4.47%

Structure (SMILES) | cytotoxicity at 10 µM
Cn1cc(C2CC(=O)NC23CCN(C(=O)c2cccnc2)CC3)cn1 (stereo unspecified) | -79.7%
Cc1ccc(CNC(c2ccccc2)c2nccn2C)cc1 (stereo unspecified) | -6.3%
CCCS(=O)(=O)N1CCO[C@H]2[C@H](OCc3ccccn3)CC[C@@H]21 | -9%
CN1CCC(c2nc3ccc(-c4cccc(F)c4)cn3n2)CC1 | 10.4%
CCOCC1CN(C(=O)Cc2ccsc2)Cc2ccnn2C1 (stereo unspecified) | -71.4%
O=C(CC1CC1)N[C@@H]1CN(Cc2ccncc2)C[C@@H]2CCCO[C@@H]21 | -7.96%
CNC(=O)[C@H]1C[C@@H]2CN(Cc3cccnc3OC)C[C@@H]2N1C(C)C | 11.5%
O=C(CC1CC1)NCc1cn2c(n1)CN(Cc1cccnc1)CC2 | -78%
Cn1nccc1-c1ccc2nc(C3CCN(CCO)CC3)nn2c1 | -14.1%
Cc1ccc(CN2CC[C@H]3C(=O)N(Cc4cccnc4)CCO[C@H]3C2)o1 | -88.7%
O=C1NC2(CCNCC2)CC1c1ccncc1 (stereo unspecified) | -60.7%
Cc1cccc(CN2C(=O)CC[C@@H]3[C@H]2CCN3Cc2ccc(C)s2)n1 | 5.45%
CN(C)[C@@H]1CCN(C(=O)c2ccco2)[C@H]1Cc1cnn(C)c1 | -81.9%
CN(C)CCN1CCO[C@H]2CN(C(=O)N(C)C)C[C@H]21 | 0.657%
CS(=O)(=O)N1CCC2(CN(C(=O)c3cccnc3)C2)C1 | -13%
c1ccc(CN2C[C@H]3CCC[C@@]3(COCC3CCOCC3)C2)nc1 | 1.49%
Cn1cc(CN2CCc3onc(C(=O)N4CCCC4)c3C2)cn1 | -12.2%
O=c1c2c[nH]c(N3CCOCC3)nc-2cn1Cc1cccc(F)c1 | -2.72%
COCC1N(C(=O)N2CCOCC2)C2CCC1(O)CC2 (stereo unspecified) | -0.791%

From ChEMBL document CHEMBL4513216, “Probing the Open Global Health Chemical Diversity Library for Multistage-Active Starting Points for Next-Generation Antimalarials” (ACS Infect Dis, 2020)
